Laboratory results published in ChEMBL document CHEMBL2163221, “Discovery of a potential anti-ischemic stroke agent: 3-pentylbenzo[c]thiophen-1(3H)-one” (J Med Chem, 2012).
Active and inactive are the calls of the source. The rule behind the calls is not given here.

Legend:
Platelet [1] = test: Inhibition of arachidonic acid-induced platelet aggregation in rabbit platelet rich plasma by Born's turbidimetric method; assay type: functional; settings: Oryctolagus cuniculus
Method in brief: (§1)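 Rabbit carotid blood in 3.8% sodium citrate (9:1); PRP by 500g spin for 10 min, PPP by a further 3000g spin for 10 min. PRP was preincubated in duplicate for 5 min at 37 °C with vehicle or agent (0.1, 0.2, 0.4, 0.8, 1.6 mM). Aggregation was triggered by ADP (10 μM final) or AA (1 mM), and maximal light transmission was read within 5 min, within 3 h of collection. Inhibition % = 100 × (1 − treated/control); IC50 was calculated.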

Platelet [2] = test: Inhibition of adenosine diphosphate-induced platelet aggregation in rabbit platelet rich plasma by Born's turbidimetric method; assay type: functional; settings: Oryctolagus cuniculus; method in brief: as §1
Rattus norvegicus [3] = test: Anticerebral ischemic activity in Sprague-Dawley rat middle cerebral artery occlusion model assessed as reduction of water content in brain at 30 mg/kg, ig for 7 consecutive days; assay type: functional, organism-based; parameters: dose 30 mg/kg
Method in brief: (§2)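 Rats given oral saline-vehicle pretreatment for 7 days underwent 2 h suture MCAO plus reperfusion. At 24 h the animals were decapitated and brains weighed wet, then dried at 105 °C for 24 h. Water % = (wet − dry)/wet × 100; n = 6/group.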

Plasma = test: Anticoagulant activity in rabbit plasma assessed as length of activated partial thromboplastin time; assay type: functional, cell-free; settings: Oryctolagus cuniculus
Platelet [4] = test: Inhibition of adenosine diphosphate-induced platelet aggregation in rabbit platelet rich plasma at 0.1 mM by Born's turbidimetric method; assay type: functional; settings: Oryctolagus cuniculus; method in brief: as §1
Platelet [5] = test: Inhibition of arachidonic acid-induced platelet aggregation in rabbit platelet rich plasma at 0.1 mM by Born's turbidimetric method; assay type: functional; settings: Oryctolagus cuniculus; method in brief: as §1
Rattus norvegicus [6] = test: Antioxidant activity in Sprague-Dawley rat middle cerebral artery occlusion model assessed as decrease in malondialdehyde level in brain at 90 mg/kg, ig for 7 consecutive days; assay type: functional; parameters: scale not given: the % may be the effect or the level left; settings: route intragastric
Method in brief: (§3)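 Rats pretreated orally in saline for 7 days underwent 2 h MCAO with reperfusion. At 24 h brains were removed, rinsed in cold 0.9% saline, blotted and stored at −70 °C. After protein quantification, GSH, SOD activity and MDA were measured with commercial kits; n = 12/group.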

Rattus norvegicus [7] = test: Antioxidant activity in Sprague-Dawley rat middle cerebral artery occlusion model assessed as decrease in malondialdehyde level in brain at 30 mg/kg, ig for 7 consecutive days; assay type: functional; parameters: scale not given: the % may be the effect or the level left; settings: route intragastric; method in brief: as §3
Rattus norvegicus [8] = test: Antioxidant activity in Sprague-Dawley rat middle cerebral artery occlusion model assessed as increase in superoxide dismutase activity at 90 mg/kg, ig for 7 consecutive days; assay type: functional; settings: route intragastric; method in brief: as §3
Rattus norvegicus [9] = test: Antioxidant activity in Sprague-Dawley rat middle cerebral artery occlusion model assessed as increase in superoxide dismutase activity at 30 mg/kg, ig for 7 consecutive days; assay type: functional; settings: route intragastric; method in brief: as §3
Rattus norvegicus [10] = test: Antioxidant activity in Sprague-Dawley rat middle cerebral artery occlusion model assessed as increase in glutathione level in brain at 90 mg/kg, ig for 7 consecutive days; assay type: functional; settings: route intragastric; method in brief: as §3
Rattus norvegicus [11] = test: Anticerebral ischemic activity in Sprague-Dawley rat middle cerebral artery occlusion model assessed as reduction in loss of hippocampal neurons at 90 mg/kg, ig for 7 consecutive days by hematoxylin-eosin staining; assay type: functional, organism-based; parameters: dose 90 mg/kg
Method in brief: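 Rats dosed ig in saline for 7 days before 2 h MCAO/reperfusion. Brain tissue sections from the ischemic side were stained with hematoxylin–eosin and examined at ×200 for hippocampal neuron loss; n = 6/group.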

Rattus norvegicus [12] = test: Anticerebral ischemic activity in Sprague-Dawley rat middle cerebral artery occlusion model assessed as reduction of water content in brain at 90 mg/kg, ig for 7 consecutive days; assay type: functional, organism-based; parameters: dose 90 mg/kg; method in brief: as §2
Rattus norvegicus [13] = test: Anticerebral ischemic activity in Sprague-Dawley rat middle cerebral artery occlusion model assessed as reduction in infarct size in brain at 90 mg/kg, ig for 7 consecutive days by TTC assay; assay type: functional; parameters: scale not given: the % may be the effect or the level left; settings: route intragastric
Method in brief: (§4)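 SD rats, chloral hydrate 350 mg/kg ip anaesthesia; right MCA occluded 2 h by silicone-tipped 4-0 nylon filament via ECA into ICA (>80% CBF drop by laser Doppler, 37 ± 0.5 °C), then reperfusion. Dosed in normal saline orally daily 7 days before ischemia. At 24 h, 2-mm coronal slices stained 2% TTC 30 min 37 °C; infarct area as % of whole brain; n = 6.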

Rattus norvegicus [14] = test: Anticerebral ischemic activity in Sprague-Dawley rat middle cerebral artery occlusion model assessed as reduction in infarct size in brain at 30 mg/kg, ig for 7 consecutive days by TTC assay; assay type: functional; parameters: scale not given: the % may be the effect or the level left; settings: route intragastric; method in brief: as §4
Rattus norvegicus [15] = test: Anticerebral ischemic activity in Sprague-Dawley rat middle cerebral artery occlusion model assessed as reduction in neurological deficit score at 90 mg/kg, ig for 7 consecutive days by Longa's method; assay type: functional; parameters: scale not given: the % may be the effect or the level left; settings: route intragastric
Method in brief: (§5)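 SD rats were dosed orally in normal saline for 7 days before ischemia (n = 12/group). They were anesthetized ip with 350 mg/kg chloral hydrate and given MCAO with a silicone-tipped 4-0 nylon suture for 2 h, then reperfusion. Occlusion was confirmed as >80% CBF drop by laser Doppler, with core temperature held at 37 °C. Deficits were scored blinded by modified Longa's method 24 h after reperfusion.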

Rattus norvegicus [16] = test: Anticerebral ischemic activity in Sprague-Dawley rat middle cerebral artery occlusion model assessed as reduction in neurological deficit score at 30 mg/kg, ig for 7 consecutive days by Longa's method; assay type: functional; parameters: scale not given: the % may be the effect or the level left; settings: route intragastric; method in brief: as §5
PC-12 [17] = test: Antioxidant activity in rat PC12 cells assessed as inhibition of hydroxyl radical-induced cytotoxicity at 10 uM treated for 2 hrs prior to H2O2/Fe+ challenge measured after 1 hr by MTT assay (reference value: 61.95%); assay type: functional; parameters: scale not given: the % may be the effect or the level left
PC-12 [18] = test: Antioxidant activity in rat PC12 cells assessed as inhibition of hydrogen peroxide induced cytotoxicity at 10 uM treated for 2 hrs prior to H2O2 challenge measured after 1 hr by MTT assay (reference value: 52.45%); assay type: functional; parameters: scale not given: the % may be the effect or the level left
Rattus norvegicus [19] = test: Antithrombotic activity in Sprague-Dawley rat arteriovenous shunt model assessed as reduction of thrombus dry weight at 90 mg/kg, po qd for 5 consecutive days; assay type: functional; parameters: scale not given: the % may be the effect or the level left
Method in brief: (§6)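 Male SD rats were dosed by gavage in saline daily for 5 days (n = 12/group). An A-V shunt linked the right carotid artery to the left jugular vein: a saline-filled 14 cm polyethylene tube holding 6 cm of four braided silk threads. After 15 min of flow, the threads were weighed wet, then dried 6 h at room temperature and reweighed, less the pre-experiment thread weight.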

Rattus norvegicus [20] = test: Antithrombotic activity in Sprague-Dawley rat arteriovenous shunt model assessed as reduction of thrombus dry weight at 30 mg/kg, po qd for 5 consecutive days; assay type: functional; parameters: scale not given: the % may be the effect or the level left; method in brief: as §6
Rattus norvegicus [21] = test: Antithrombotic activity in Sprague-Dawley rat arteriovenous shunt model assessed as reduction of thrombus wet weight at 90 mg/kg, po qd for 5 consecutive days; assay type: functional; parameters: scale not given: the % may be the effect or the level left; method in brief: as §6
Rattus norvegicus [22] = test: Antithrombotic activity in Sprague-Dawley rat arteriovenous shunt model assessed as reduction of thrombus wet weight at 30 mg/kg, po qd for 5 consecutive days; assay type: functional; parameters: scale not given: the % may be the effect or the level left; method in brief: as §6
Platelet [23] = test: Ratio of 3-nbutylphthalide to compound for arachidonic acid-induced platelet aggregation in rabbit platelet rich plasma at 0.1 mM; assay type: functional, Oryctolagus cuniculus
Platelet [24] = test: Ratio of 3-nbutylphthalide to compound for adenosine diphosphate-induced platelet aggregation in rabbit platelet rich plasma at 0.1 mM; assay type: functional, Oryctolagus cuniculus
Platelet [25] = test: Ratio of edaravone to compound for adenosine diphosphate-induced platelet aggregation in rabbit platelet rich plasma at 0.1 mM; assay type: functional, Oryctolagus cuniculus
Platelet [26] = test: Ratio of aspirin to compound for adenosine diphosphate-induced platelet aggregation in rabbit platelet rich plasma at 0.1 mM; assay type: functional, Oryctolagus cuniculus

CCC1SC(=O)c2ccccc21 (racemic)
IC50 (Platelet [1]): > 1000 µM
IC50 (Platelet [2]): > 1000 µM

CCCC1SC(=O)c2ccccc21 (racemic)
IC50 (Platelet [1]): 400 µM
IC50 (Platelet [2]): > 1000 µM

CCCCC1SC(=O)c2ccccc21 (racemic)
IC50 (Platelet [1]): 350 µM
IC50 (Platelet [2]): > 1000 µM

CCCCCC1SC(=O)c2ccccc21 (racemic)
Activity (Rattus norvegicus [3]): inactive
Activity (Plasma): inactive
inhibition at 100 µM (Platelet [4]): 15.6%
inhibition at 100 µM (Platelet [5]): 35.2%
Activity (Rattus norvegicus [6]): 40.9%
Activity (Rattus norvegicus [7]): 23.66%
Activity (Rattus norvegicus [8]): 39.77%
Activity (Rattus norvegicus [9]): 25.87%
Activity (Rattus norvegicus [10]): 82.67%
Activity (Rattus norvegicus [11]): Active
Activity (Rattus norvegicus [12]): Active
Activity (Rattus norvegicus [13]): 59.62%
Activity (Rattus norvegicus [14]): 35.5%
Activity (Rattus norvegicus [15]): 37.45%
Activity (Rattus norvegicus [16]): 25.09%
Activity (PC-12 [17]): 86.08%
Activity (PC-12 [18]): 77.23%
Activity (Rattus norvegicus [19]): 43.33%
Activity (Rattus norvegicus [20]): 32.85%
Activity (Rattus norvegicus [21]): 39.7%
Activity (Rattus norvegicus [22]): 27.35%
Ratio (Platelet [23]): 2.02
Ratio (Platelet [24]): 1.65
IC50 (Platelet [1]): 210 µM
IC50 (Platelet [2]): 420 µM
Ratio (Platelet [25]): 1.36
Ratio (Platelet [26]): 1.45

CC(C)CCC1SC(=O)c2ccccc21 (racemic)
IC50 (Platelet [1]): > 1000 µM
IC50 (Platelet [2]): > 1000 µM
